{"source": "paper PMC10664564", "about": "(Chemical Science, 2023)", "key": {"SQS": {"target": "T1, SQS (Homo sapiens, UniProt P37268)", "T1 sequence (P37268 1-417)": "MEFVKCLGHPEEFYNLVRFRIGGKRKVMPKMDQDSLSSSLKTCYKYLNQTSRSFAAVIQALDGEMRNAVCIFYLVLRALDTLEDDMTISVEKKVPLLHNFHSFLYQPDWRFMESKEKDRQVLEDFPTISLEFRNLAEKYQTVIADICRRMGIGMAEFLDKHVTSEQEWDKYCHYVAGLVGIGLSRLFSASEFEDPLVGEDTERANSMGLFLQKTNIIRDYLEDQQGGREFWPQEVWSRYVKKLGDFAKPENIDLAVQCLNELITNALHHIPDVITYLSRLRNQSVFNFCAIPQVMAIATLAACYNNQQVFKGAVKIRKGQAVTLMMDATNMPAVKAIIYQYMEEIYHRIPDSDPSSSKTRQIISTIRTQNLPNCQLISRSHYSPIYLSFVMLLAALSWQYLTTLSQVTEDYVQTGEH", "assay": "Western blot of SQS protein levels in HeLa cells", "assay_type": "cell-based", "details": "18 h, 10 μM", "how_it_was_run": "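HeLa cells were exposed to test compound, usually for 18 h, and SQS was detected by western blot (n = 2–4). DC50 and Dmax came from an 18 h dose–response (n = 4, mean ± SEM). A time course used 10 μM. Inhibitor arms were pre-incubated 2 h with MG132 (20 μM), chloroquine (20 μM) or MLN4924 (5 μM). A turnover arm used cycloheximide at 100 μg mL−1.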"}, "[1]": {"details": "phase II and III clinical trials, development stopped; cited from earlier work"}, "HeLa cells": {"test_system": "HeLa cells", "assay": "Cell viability assay ± MBCD", "assay_type": "cell-based, human", "details": "72 h", "how_it_was_run": "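HeLa cells grown 72 h in FBS-containing medium with methyl β-cyclodextrin at 3 mM (a concentration set as non-toxic for HeLa), treated with a range of test compound concentrations; viability read; n = 3, mean ± SD of one biological replicate shown.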"}, "Recombinant SQS (31-370)": {"target": "T2, Recombinant SQS (31-370) (Homo sapiens, UniProt P37268)", "T2 sequence (P37268 31-370)": "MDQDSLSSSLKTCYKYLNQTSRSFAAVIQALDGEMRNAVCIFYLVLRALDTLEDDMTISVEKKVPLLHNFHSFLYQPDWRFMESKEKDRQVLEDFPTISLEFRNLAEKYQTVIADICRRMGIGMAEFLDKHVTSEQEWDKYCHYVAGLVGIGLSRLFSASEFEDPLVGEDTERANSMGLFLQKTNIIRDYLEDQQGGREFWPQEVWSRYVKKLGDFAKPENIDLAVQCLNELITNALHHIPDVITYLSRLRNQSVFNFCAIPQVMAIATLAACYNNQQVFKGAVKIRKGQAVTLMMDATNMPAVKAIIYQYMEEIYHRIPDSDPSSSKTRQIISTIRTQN", "assay": "In vitro SQS activity assay", "assay_type": "biochemical", "details": "compound at 1 μM, positive control"}}}
{"compound": "CCNCCN(CC)c1nc(Nc2ccc3ncoc3c2)nc(N[C@@H](C)C2CCCCC2)n1", "note": "[LS-102]", "values": [{"measurement": "SQS levels, tool compound alone", "setting": "SQS", "value": "marked accumulation of SQS"}]}
{"compound": "COc1cccc([C@H]2O[C@H](CC(=O)N3CCC(CC(=O)O)CC3)C(=O)N(CC(C)(C)COC(C)=O)c3ccc(Cl)cc32)c1OC", "note": "[TAK-475, lapaquistat acetate]", "values": [{"measurement": "clinical safety finding", "setting": "[1]", "value": "hepatotoxicity accompanied by elevated bilirubin levels"}]}
{"compound": "C=C(CC[C@]12O[C@H](C(=O)O)[C@@](O)(C(=O)O)[C@](C(=O)O)(O1)[C@H](OC(=O)/C=C/[C@@H](C)C[C@@H](C)CC)[C@H]2O)[C@@H](OC(C)=O)[C@H](C)Cc1ccccc1", "note": "[ZAA, zaragozic acid A]", "values": [{"measurement": "cell viability under cholesterol depletion", "setting": "HeLa cells; MBCD 3 mM, 5 and 10 μM", "value": "completely abolish cell viability"}, {"measurement": "cell viability", "setting": "HeLa cells; standard conditions (DMEM 10% FBS)", "value": "neither ZAA nor KY02111 adversely affected cell viability"}, {"measurement": "inhibition of SQS activity", "setting": "Recombinant SQS (31-370)", "value": "completety inhibited the reaction"}]}
